Assay results taken from ChEMBL document CHEMBL1138056, “Potent benzimidazole sulfonamide protein tyrosine phosphatase 1B inhibitors containing the heterocyclic (S)-isothiazolidinone phosphotyrosine mimetic” (J Med Chem, 2006).

What was measured:
[1] = target: T1, Tyrosine-protein phosphatase non-receptor type 1 (Homo sapiens, UniProt P18031); assay: Inhibition of PTP1B by pNPP assay
T1 sequence (P18031 whole entry): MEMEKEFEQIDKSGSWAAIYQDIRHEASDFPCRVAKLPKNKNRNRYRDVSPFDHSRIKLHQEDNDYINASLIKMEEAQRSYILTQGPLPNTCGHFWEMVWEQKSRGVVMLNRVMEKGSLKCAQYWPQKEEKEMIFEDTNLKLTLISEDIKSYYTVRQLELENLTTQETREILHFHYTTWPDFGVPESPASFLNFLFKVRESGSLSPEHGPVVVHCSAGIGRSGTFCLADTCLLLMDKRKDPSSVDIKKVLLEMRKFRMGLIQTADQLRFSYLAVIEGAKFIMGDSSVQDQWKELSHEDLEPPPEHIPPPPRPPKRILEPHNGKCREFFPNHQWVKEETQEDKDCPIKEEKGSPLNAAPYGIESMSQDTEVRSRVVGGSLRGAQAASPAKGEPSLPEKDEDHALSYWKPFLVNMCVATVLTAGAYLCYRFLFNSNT

[2] = Permeability across Caco-2 cell membrane; type: ADME, cell-based; conditions: human, read-out: permeability
[3] = target: T2, Tyrosine-protein phosphatase non-receptor type 1 (Homo sapiens) (UniProt P18031); assay: Increase in phosphorylation level of human insulin receptor transfected in HEK293 cells at 80 uM; type: functional, cell-based
T2 sequence (whole entry): T1 sequence (P18031 whole entry)
How it was run: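 HEK293-MSR cells cotransfected with full-length human PTP1B and insulin receptor plasmids, attached 24 h, then treated 16 h in serum-free DMEM (0.4% DMSO final). Lysed on ice; IR phosphorylated at Y1162/Y1163 measured by ELISA and normalized to total protein (BCA). Expressed as fold shift; averages of triplicates from the same day.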

Row | SMILES | IC50 [1] [µM] | Papp [2] [×10⁻⁶ cm/s] | Activity [3]
1 | CS(=O)(=O)N[C@@H](Cc1ccc([C@@H]2CC(=O)NS2(=O)=O)cc1)c1nc2ccccc2[nH]1 | 0.59 | – | –
2 | O=C1CC(c2ccc(CC(NS(=O)(=O)c3ccc(C(F)(F)F)cc3)c3nc4ccccc4[nH]3)cc2)S(=O)(=O)N1 (stereo not given) | 0.051 | – | –
3 | O=C1CC(c2ccc(CC(NS(=O)(=O)c3ccc(Br)cc3)c3nc4ccccc4[nH]3)cc2)S(=O)(=O)N1 (stereo not given) | 0.11 | – | –
4 | O=C1CC(c2ccc(CC(NS(=O)(=O)c3c(F)cccc3F)c3nc4ccccc4[nH]3)cc2)S(=O)(=O)N1 (stereo not given) | 0.16 | – | –
5 | O=C1CC(c2ccc(CC(NS(=O)(=O)c3cccc(C(F)(F)F)c3)c3nc4ccccc4[nH]3)cc2)S(=O)(=O)N1 (stereo not given) | 0.067 | – | –
6 | N#Cc1ccc(S(=O)(=O)NC(Cc2ccc(C3CC(=O)NS3(=O)=O)cc2)c2nc3ccccc3[nH]2)cc1 (stereo not given) | 0.063 | – | –
7 | O=C(CCc1ccccc1)N[C@@H](Cc1ccc([C@@H]2CC(=O)NS2(=O)=O)cc1)c1nc2ccccc2[nH]1 | 0.6 | – | –
8 | O=C1CC(c2ccc(CC(NS(=O)(=O)c3ccc(F)c(F)c3)c3nc4ccccc4[nH]3)cc2)S(=O)(=O)N1 (stereo not given) | 0.11 | – | –
9 | O=C1CC(c2ccc(CC(NS(=O)(=O)c3cc(F)cc(F)c3)c3nc4ccccc4[nH]3)cc2)S(=O)(=O)N1 (stereo not given) | 0.072 | – | –
10 | COc1ccc2[nH]c(C(Cc3ccc(C4CC(=O)NS4(=O)=O)cc3)NS(=O)(=O)c3ccc(-c4ccccc4)cc3)nc2c1 (stereo not given) | 0.13 | – | –
11 | O=C1CC(c2ccc(CC(NS(=O)(=O)c3cccc(Cl)c3)c3nc4ccccc4[nH]3)cc2)S(=O)(=O)N1 (stereo not given) | 0.06 | – | –
12 | O=C1CC(c2ccc(CC(NS(=O)(=O)c3ccc(-c4ccccc4)cc3)c3nc4ccccc4[nH]3)cc2)S(=O)(=O)N1 (stereo not given) | 0.08 | – | –
13 | N#Cc1ccc2nc(C(Cc3ccc(C4CC(=O)NS4(=O)=O)cc3)NS(=O)(=O)c3ccc(-c4ccccc4)cc3)[nH]c2c1 (stereo not given) | 0.053 | – | –
14 | Cc1cc(C[C@H](NS(=O)(=O)c2ccccc2)c2nc3ccccc3[nH]2)ccc1[C@@H]1CC(=O)[N-]S1(=O)=O.[Na+] | – | 0.4 | 2.8
15 | Cc1cc(C[C@H](NS(=O)(=O)c2cccc(Cl)c2)c2nc3ccccc3[nH]2)ccc1[C@@H]1CC(=O)[N-]S1(=O)=O.[Na+] | 0.076 | 0.2 | 1.9
16 | O=C1CC(c2ccc(CC(NS(=O)(=O)c3ccc(F)cc3)c3nc4ccccc4[nH]3)cc2)S(=O)(=O)N1 (stereo not given) | 0.08 | – | –
17 | Cc1ccc2[nH]c(C(Cc3ccc(C4CC(=O)NS4(=O)=O)cc3)NS(=O)(=O)c3ccc(-c4ccccc4)cc3)nc2c1 (stereo not given) | 0.14 | – | –
18 | Cc1cc(C[C@H](NS(=O)(=O)c2ccccc2C#N)c2nc3ccccc3[nH]2)ccc1[C@@H]1CC(=O)[N-]S1(=O)=O.[Na+] | 0.018 | < 0.1 | 1.4
19 | N#Cc1ccccc1S(=O)(=O)NC(Cc1ccc(C2CC(=O)NS2(=O)=O)cc1)c1nc2ccccc2[nH]1 (stereo not given) | 0.045 | – | –
20 | Cc1cccc(S(=O)(=O)NC(Cc2ccc(C3CC(=O)NS3(=O)=O)cc2)c2nc3ccccc3[nH]2)c1 (stereo not given) | 0.085 | – | –

Row | SMILES | IC50 [1] [µM] | Papp [2] [×10⁻⁶ cm/s] | Activity [3]
21 | COc1cccc(S(=O)(=O)NC(Cc2ccc(C3CC(=O)NS3(=O)=O)cc2)c2nc3ccccc3[nH]2)c1 (stereo not given) | 0.048 | – | –
22 | O=C1CC(c2ccc(CC(NS(=O)(=O)c3cccc(Br)c3)c3nc4ccccc4[nH]3)cc2)S(=O)(=O)N1 (stereo not given) | 0.077 | – | –
23 | Cc1ccc(S(=O)(=O)NC(Cc2ccc(C3CC(=O)NS3(=O)=O)cc2)c2nc3ccccc3[nH]2)cc1 (stereo not given) | 0.08 | – | –
24 | CC(C)(C)c1cccc2[nH]c(C(Cc3ccc(C4CC(=O)NS4(=O)=O)cc3)NS(=O)(=O)c3ccc(-c4ccccc4)cc3)nc12 (stereo not given) | 0.46 | – | –
25 | O=C1CC(c2ccc(CC(NS(=O)(=O)c3ccccc3Cl)c3nc4ccccc4[nH]3)cc2)S(=O)(=O)N1 (stereo not given) | 0.16 | – | –
26 | O=C1C[C@@H](c2ccc(C[C@H](NS(=O)(=O)c3ccccc3)c3nc4ccccc4[nH]3)cc2)S(=O)(=O)[N-]1.[Na+] | 0.032 | 0.4 | 1
27 | O=C1CC(c2ccc(CC(NS(=O)(=O)c3ccccc3Br)c3nc4ccccc4[nH]3)cc2)S(=O)(=O)N1 (stereo not given) | 0.17 | – | –
28 | CC(=O)N[C@@H](Cc1ccccc1)C(=O)N[C@@H](Cc1ccc([C@@H]2CC(=O)NS2(=O)=O)cc1)C(N)=O | 0.24 | – | –
29 | O=C1CC(c2ccc(CC(NS(=O)(=O)c3ccc(Cl)cc3)c3nc4ccccc4[nH]3)cc2)S(=O)(=O)N1 (stereo not given) | 0.11 | – | –
30 | O=C1CC(c2ccc(CC(NS(=O)(=O)c3cc(Cl)cc(Cl)c3)c3nc4ccccc4[nH]3)cc2)S(=O)(=O)N1 (stereo not given) | 0.051 | – | –
31 | O=C1CC(c2ccc(C[C@H](NS(=O)(=O)c3ccccc3)c3nc4ccccc4[nH]3)cc2F)S(=O)(=O)[N-]1.[Na+] (stereo not given in full) | 0.018 | 0.2 | 1.6
32 | O=C1CC(c2ccc(CC(NS(=O)(=O)c3ccc(Cl)c(Cl)c3)c3nc4ccccc4[nH]3)cc2)S(=O)(=O)N1 (stereo not given) | 0.079 | – | –
33 | O=C1C[C@@H](c2ccc(C[C@H](NS(=O)(=O)c3ccccc3)c3nc4ccccc4[nH]3)cc2Cl)S(=O)(=O)[N-]1.[Na+] | 0.05 | < 0.1 | 1
34 | O=C1CC(c2ccc(CC(NS(=O)(=O)c3cc(F)ccc3F)c3nc4ccccc4[nH]3)cc2)S(=O)(=O)N1 (stereo not given) | 0.14 | – | –
35 | CC(=O)N[C@@H](Cc1ccc([C@@H]2CC(=O)NS2(=O)=O)cc1)c1nc2ccccc2[nH]1 | 0.94 | – | –
36 | O=C1CC(c2ccc(CC(NS(=O)(=O)c3cc(Cl)ccc3Cl)c3nc4ccccc4[nH]3)cc2)S(=O)(=O)N1 (stereo not given) | 0.16 | – | –
37 | O=C1CC(c2ccc(CC(NS(=O)(=O)c3ccccc3F)c3nc4ccccc4[nH]3)cc2)S(=O)(=O)N1 (stereo not given) | 0.12 | – | –
38 | Cc1cccc2[nH]c(C(Cc3ccc(C4CC(=O)NS4(=O)=O)cc3)NS(=O)(=O)c3ccc(-c4ccccc4)cc3)nc12 (stereo not given) | 0.19 | – | –
39 | O=C1CC(c2ccc(CC(NS(=O)(=O)c3ccc(Cl)cc3Cl)c3nc4ccccc4[nH]3)cc2)S(=O)(=O)N1 (stereo not given) | 0.28 | – | –

Results, then the compound that gave them:

Row | IC50 [1] [µM] | Papp [2] [×10⁻⁶ cm/s] | Activity [3] | SMILES
40 | 0.13 | – | – | O=C1CC(c2ccc(CC(NS(=O)(=O)c3ccccc3C(F)(F)F)c3nc4ccccc4[nH]3)cc2)S(=O)(=O)N1 (stereo not given)
41 | 0.16 | – | – | O=C1CC(c2ccc(CC(NS(=O)(=O)c3ccc(-c4ccccc4)cc3)c3nc4cc(C(F)(F)F)ccc4[nH]3)cc2)S(=O)(=O)N1 (stereo not given)
42 | 0.12 | – | – | O=C1CC(c2ccc(CC(NS(=O)(=O)c3ccc(-c4ccccc4)cc3)c3nc4cc(F)ccc4[nH]3)cc2)S(=O)(=O)N1 (stereo not given)
43 | 0.043 | – | – | O=C1CC(c2ccc(CC(NS(=O)(=O)c3cccc(F)c3)c3nc4ccccc4[nH]3)cc2)S(=O)(=O)N1 (stereo not given)
44 | 0.3 | – | – | Cc1ccccc1S(=O)(=O)NC(Cc1ccc(C2CC(=O)NS2(=O)=O)cc1)c1nc2ccccc2[nH]1 (stereo not given)
45 | 0.11 | – | – | O=C1CC(c2ccc(CC(NS(=O)(=O)c3ccc(F)cc3F)c3nc4ccccc4[nH]3)cc2)S(=O)(=O)N1 (stereo not given)
46 | 0.016 | < 0.1 | 2 | Cc1cc(C[C@H](NS(=O)(=O)c2ccc(Br)c(C(F)(F)F)c2)c2nc3ccccc3[nH]2)ccc1[C@@H]1CC(=O)[N-]S1(=O)=O.[Na+]
47 | 0.46 | – | – | O=C1CC(c2ccc(CC(NS(=O)(=O)c3c(Cl)cccc3Cl)c3nc4ccccc4[nH]3)cc2)S(=O)(=O)N1 (stereo not given)
48 | 0.14 | – | – | O=C1CC(c2ccc(CC(NS(=O)(=O)c3ccc(-c4ccccc4)cc3)c3nc4cc(Cl)ccc4[nH]3)cc2)S(=O)(=O)N1 (stereo not given)
49 | 0.094 | – | – | COc1ccc(S(=O)(=O)NC(Cc2ccc(C3CC(=O)NS3(=O)=O)cc2)c2nc3ccccc3[nH]2)cc1 (stereo not given)
50 | 0.34 | < 0.1 | 0.7 | O=C1CC(c2ccc(C[C@H](NS(=O)(=O)c3ccccc3)c3nc4ccccc4[nH]3)cc2Br)S(=O)(=O)[N-]1.[Na+] (stereo not given in full)
51 | 0.01 | 0.3 | 2.3 | O=C1CC(c2ccc(C[C@H](NS(=O)(=O)c3cccc(C(F)(F)F)c3)c3nc4cc(Cl)ccc4[nH]3)cc2F)S(=O)(=O)[N-]1.[Na+] (stereo not given in full)
52 | 0.15 | – | – | COC(=O)c1ccc2[nH]c(C(Cc3ccc(C4CC(=O)NS4(=O)=O)cc3)NS(=O)(=O)c3ccc(-c4ccccc4)cc3)nc2c1 (stereo not given)
53 | 0.24 | – | – | O=C1CC(c2ccc(CC(NS(=O)(=O)c3cccc(Cl)c3Cl)c3nc4ccccc4[nH]3)cc2)S(=O)(=O)N1 (stereo not given)
54 | 0.015 | < 0.1 | 1.1 | O=C1C[C@@H](c2ccc(C[C@H](NS(=O)(=O)c3cccc(F)c3)c3nc4ccccc4[nH]3)cc2F)S(=O)(=O)[N-]1.[Na+]
55 | – | – | 1 | Cc1cc(C[C@H](NS(=O)(=O)c2ccccc2)c2nc3ccccc3[nH]2)ccc1[C@H]1CC(=O)NS1(=O)=O
56 | 0.24 | – | – | O=C1CC(c2ccc(CC(NS(=O)(=O)c3ccc(-c4ccccc4)cc3)c3nc4c(O)cccc4[nH]3)cc2)S(=O)(=O)N1 (stereo not given)
